Sampled rows, rich in hits. Any-hit rate of the full collection: about 1.9%.
FXN GAA850 act: FXN promoter activators, primary screen, cell-based, luciferase luminescence, HEK293 lucGAA850; HEK293 lucGAA850 FXN promoter luciferase reporter, 24 h; percent of 10 µM SAHA response; activation, % at 6 µM; 0.56% of 360,000 active; AID 540364, 2011;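 active = activation above the average of all compounds screened plus 3 SD, cutoff fixed separately per campaign, cut at about 7.5% in these data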
proCasp3 act: activators of human procaspase-3 D3A mutant, primary screen, biochemical, absorbance, PC-3 D3A mutant, single concentration | Caspase-3 (Homo sapiens), P42574 | recombinant procaspase-3 D3A, Ac-DEVD-pNA absorbance 405 nm | activation, % at 8.5 µM | 0.11% of 330,000 active;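 active = activation above the mean of all tested compounds plus 3 SD, cut at about 21% in these data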
Target sequence (P42574 whole entry D9A/D28A/D175A): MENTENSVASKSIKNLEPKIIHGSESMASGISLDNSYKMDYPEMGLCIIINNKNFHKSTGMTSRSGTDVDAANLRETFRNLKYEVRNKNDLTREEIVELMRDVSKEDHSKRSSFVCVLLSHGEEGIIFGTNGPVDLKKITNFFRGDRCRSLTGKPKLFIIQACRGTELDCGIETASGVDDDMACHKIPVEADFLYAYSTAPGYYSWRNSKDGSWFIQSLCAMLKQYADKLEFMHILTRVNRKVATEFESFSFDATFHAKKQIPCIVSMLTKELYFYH
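Compound: 8.5 µM single point, 0.8% DMSO / Material: Autoprocessing-dead procaspase-3 D3A mutant enzyme / Timing: 1 h preincubation plus 2 h reaction at 25 °C / Medium: Zinc-free HEPES/NaCl buffer with 0.01% Triton X-100 at pH 7.4 / Technique: 405 nm absorbance of p-nitroaniline, reads at 0 and 120 min / Repeats: one well per compound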
HIF act: HIF pathway transcriptional activators, primary screen, cell-based, U2OS HRE-luciferase, luminescence; 0.32% of 300,000 active; AID 1910, 2009; U2OS HRE-luciferase reporter; normalized: DMSO 0%, desferrioxamine 100%; activation, % at 7.5 µM (by protocol);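 active = mean activation of at least 10% of the iron chelator positive control signal, with at least half of replicates also reaching 10%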
Neddyl block: inhibitors of cullin neddylation, primary screen, biochemical, TR-FRET, uHTS, NAE and Ubc12; inhibition, % at 25 µM; 0.58% of 360,000 active; in the data active = inhibition above about 36%
proCasp7 act: procaspase-7 activators, primary screen, counter-screen for procaspase-3 activator project, biochemical, absorbance, HTS, human | Caspase-7 (Homo sapiens), P55210 | recombinant procaspase-7, Ac-DEVD-pNA absorbance 405 nm; D23A/D198A/D206A triple mutant, cannot self-cleave; scale: DMSO 0, 5 µM enzyme 100 | activation, % at 8.5 µM | 0.093% of 330,000 active;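 active = percent activation above the screen-wide mean plus 3 SD, cut at about 25% in these data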
Target sequence (P55210 whole entry D23A/D198A/D206A): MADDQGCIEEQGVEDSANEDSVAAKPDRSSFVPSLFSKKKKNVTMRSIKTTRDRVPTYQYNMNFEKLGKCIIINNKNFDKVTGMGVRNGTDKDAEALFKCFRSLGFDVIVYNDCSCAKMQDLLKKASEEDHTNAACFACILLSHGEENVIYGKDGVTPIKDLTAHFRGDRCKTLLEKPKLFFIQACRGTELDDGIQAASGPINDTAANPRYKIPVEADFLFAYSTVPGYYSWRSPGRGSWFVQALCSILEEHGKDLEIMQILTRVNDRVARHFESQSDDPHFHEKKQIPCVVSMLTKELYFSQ
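Material: Procaspase-7 triple mutant (PC-7 D3A) | Quantity: 2 µM procaspase-7 mutant as dispensed | Reagent: DEVD-pNA substrate | Times: 1 h preincubation, 2 h reaction | Technique: 405 nm absorbance of p-nitroaniline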
Calb FLC: C. albicans growth inhibition with fluconazole, primary screen, CaCi-2 strain, Alamar Blue fluorescence | growth inhibition, % (concentration not given with the values) | 0.57% of 300,000 active | C. albicans CaCi-2 + fluconazole, 48 h | AID 1979, 2009;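 active = growth inhibition above about 58% in most replicates, limit read from the data, passing the limit was not always enough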;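 note: all wells also contain fluconazole at 8 µg/ml as a sub-toxic cotreatment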
A number is an active result; – = inactive; ? = inconclusive; · = no result given.

SMILES	FXN GAA850 act	proCasp3 act	HIF act	Neddyl block	proCasp7 act	Calb FLC
COC(=O)c1ccc(C(=O)OC)c(NC(=O)CSc2cccc[n+]2[O-])c1	–	–	–	–	–	112.6
Cc1noc(C)c1CSc1nc2ccccc2s1	–	–	–	–	–	–
OCCCNc1cc(-c2ccnc(Nc3cccc(Cl)c3)n2)ccn1	–	–	–	·	–	114
CC1(C)CC(=O)C=C(C#CC2(O)CCCCC2)C1	–	·	·	–	·	·
CS(=O)(=O)N(CC(=O)Nc1c(F)cccc1F)c1ccc(C23CC4CC(CC(C4)C2)C3)cc1	–	–	–	–	–	–
COc1ccc(NC(=O)CNC(=O)c2nn(-c3ccc(OC)cc3OC)c(=O)c3ccccc23)c(OC)c1	–	–	–	–	–	93
Cc1ccccc1NC(=O)Cc1nc(COC(=O)CSc2ccc(F)cc2)cs1	–	·	·	–	·	·
Nc1nc(=O)n(C2OC(CO)C(O)C2O)cc1F (stereo not drawn)	·	·	·	–	·	·
CC1(C)CC(=O)C2=C(C1)N=C1c3ccccc3C(=O)C1C2c1ccc(Cl)cc1 (stereo not drawn)	–	–	–	–	–	–
COc1ccc(/C=C2\CCCC3C2=NN(C(=O)CSc2n[nH]c(N)n2)C3c2ccc(OC)cc2)cc1 (stereo not drawn)	–	–	–	45.6	–	–
CCOC(=O)C(=CNc1cc(C)nn1-c1ccc(C)cc1)C(=O)OCC	–	–	–	–	–	–
CCCn1c(CC)nc([N+](=O)[O-])c1Sc1ccc(F)cc1	–	–	–	–	–	113
NC(=O)NC(=O)CN1c2cccc3cccc(c23)S1(=O)=O	–	–	–	–	–	–
CCOC(=O)N1CCC(Nc2c(-c3ccccc3)c(=O)c2=O)CC1	–	–	12.8	–	–	–
CCOc1ccc(NC(=O)c2cn(-c3ccc(OCC)cc3)c(=O)c3cc(OC)c(OC)cc23)cc1	–	–	–	–	–	86.0
CC1(C)C(O)=C(c2nc3ccccc3[nH]2)C(=N)N1c1ccccc1	–	–	–	41	–	100
O=C(CNS(=O)(=O)c1ccc(Br)s1)NCC1COc2ccccc2O1 (stereo not drawn)	–	–	–	–	–	88
COc1ccc(OC)c(/C=N/NC(=O)c2ccc(N(C)S(=O)(=O)c3ccccc3)cc2)c1	–	–	–	·	–	–
Cc1ccc(-c2cc(-c3ccc(F)cc3)c(C#N)c(N)n2)o1	–	–	–	53	–	–
Cc1cccnc1CNC(=O)C1(C)CCCN1CC(C)C (stereo not drawn)	–	·	·	–	·	·
O=C(Nc1ccc(F)cc1)C(c1ccncc1)N1CCN(c2cccc(C(F)(F)F)n2)CC1 (stereo not drawn)	·	·	·	–	·	·
CSc1cnc2c(=O)n(C)c(=O)[nH]c2n1	–	–	–	47.9	–	?
CC1=C(C(=O)N2CCCCCC2)CC(CC(=O)NC2CCCCC2)C(=O)N1Cc1ccc(C(C)(C)C)cc1 (stereo not drawn)	·	·	·	–	·	·
CCCCCCc1c(C)[nH]c2nc3ccccc3n2c1=O	–	–	–	–	–	–
COC(=O)[C@]12CCCCC=C1N(Cc1ccc3c(c1)OCO3)C(=O)[C@H](CC(=O)NCC1CCCCC1)C2	·	·	·	–	·	·
SMILES	FXN GAA850 act	proCasp3 act	HIF act	Neddyl block	proCasp7 act	Calb FLC
COC(=O)N1C2CCCCC2=NN(c2ccccc2)N1C(=O)OC (stereo not drawn)	·	·	·	–	·	·
CCCCCCc1c(O)c2ccccc2[nH]c1=O	–	–	–	–	–	–
N#C/C(=C/c1cn(-c2ccccc2)nc1-c1cccc(S(=O)(=O)N2CCCC2)c1)C(=O)NCc1ccco1	–	–	–	–	–	–
CCCCCCCCCC[n+]1cccc2c3ccccc3ccc21	–	·	–	56	·	101
O=C(N/N=C/c1sc(N2CCOCC2)nc1-c1ccccc1)c1cccc(S(=O)(=O)N2CCCC2)c1	–	–	–	·	–	88
CCOc1ccc2nc(Cl)c(CN(C(=O)c3cnccn3)C3CCCC3)cc2c1	–	–	–	–	–	–
CN1C(=O)[C@H]2[C@@H](c3ccc(C(F)(F)F)cc3)N[C@]3(CCCN(Cc4cccn4C)C3=O)[C@H]2C1=O	–	·	·	–	·	·
O=C(N/N=C/c1cc([N+](=O)[O-])ccc1O)C1C2CCCCC21 (stereo not drawn)	·	–	–	·	–	101
NC(Cc1ccccc1)c1csc(NC(=O)Nc2ccccc2Oc2ccccc2)n1 (stereo not drawn)	–	·	·	–	·	·
CCCCOc1ccccc1C(=O)NNC(=S)NC(=O)c1ccccc1[N+](=O)[O-]	–	–	–	–	–	102.5
Cc1ccc(NC(=O)c2ccccc2NS(=O)(=O)c2ccc(Cl)s2)cc1	–	–	–	–	–	78.5
Cc1ccc(-c2cn(-c3ccccc3)c(SCC(N)=O)n2)cc1C	–	–	–	–	–	–
CCc1cc(=O)oc2c(C)c(OCC(=O)NCC3CCC(C(=O)O)CC3)ccc12 (stereo not drawn)	–	–	–	–	–	–
COc1ccc2oc(C(=O)OCC(=O)N3CC(C)CC(C)C3)c(C)c2c1 (stereo not drawn)	–	–	–	60.5	–	–
O=c1c2ccccc2nc2n1CCCN2	–	–	–	52	–	–
O=S(=O)(Nc1nc2ccccc2nc1Nc1ccc2c(c1)OCCO2)c1cccs1	–	–	–	41.6	–	–
Cc1cccc(C(=O)NNC(=S)NC(=O)c2cccs2)c1	–	–	–	–	–	102.5
CC(C)(C)c1nnc(NC(=O)CCS(=O)(=O)c2ccccc2)s1	–	–	–	–	–	93
N#C/C(=N\Nc1cccc([N+](=O)[O-])c1)C(=O)c1ccc(Br)cc1	–	–	–	–	–	97
CCOC(=O)N1CCN(Cc2cc(Cl)c3cccnc3c2O)CC1	·	–	–	·	–	116.1
CC(=O)Nc1ccc(/C=C/c2nc3ccccc3o2)cc1	–	–	–	47	–	–
Nc1nonc1-n1nnc(C(=O)N/N=C/c2cc(Cl)ccc2O)c1CN1CCCCCC1	–	–	–	–	–	101.1
COC(=O)c1ccccc1NC(=O)Cn1cnc2c(cnn2-c2ccccc2)c1=O	–	–	–	–	–	–
CC(Oc1cc2oc(=O)c3c(c2cc1Cl)CCCC3)C(=O)NCc1cccnc1 (stereo not drawn)	–	–	–	–	–	–
Cc1ccc(C(=O)Nc2ccc3c(c2)C(=O)N(CC2CCCO2)C3=O)cc1 (stereo not drawn)	–	–	–	61	–	–
O=C(CCS(=O)(=O)c1ccccc1)Nc1nnc(C(F)(F)F)s1	–	–	–	–	–	97
O=C(Nc1ncnc2sc3c(c12)CCCC3)c1ccncc1	–	–	–	–	–	–
